≈ marks a conversion by molar mass, not a printed value.
Assays:
Type in all cases: functional
[1] = system: Nakaseomyces glabratus; test: Antimicrobial activity against 5-fluorocytosine resistant Candida glabrata 66032-FC4 harboring Fcy1 A15D mutant assessed as lowest concentration inhibiting growth >=80% by broth microdilution method
In short: (§1)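 Broth microdilution with 5FC or 5FU in RPMI 1640 buffered with 0.165 M MOPS, pH 7.0, plus 2% dextrose, replacing the YPD of the cited protocol. Drug stocks were in 50% DMSO, and final DMSO was ≤0.5%. Plates were incubated at 35°C and read at 630 nm. MIC was the lowest concentration giving ≥80% growth inhibition relative to the drug-free control.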

[2] = system: Nakaseomyces glabratus; test: Antimicrobial activity against 5-fluorocytosine resistant Candida glabrata 66032-FC2 harboring Fur1 deltaG73-V81mutant assessed as lowest concentration inhibiting growth >=80% by broth microdilution method; in short: as §1
[3] = system: Nakaseomyces glabratus; test: Antimicrobial activity against 5-fluorocytosine resistant Candida glabrata 66032-FC3 harboring Fur1 G71V mutant assessed as lowest concentration inhibiting growth >=80% by broth microdilution method; in short: as §1
[4] = system: Nakaseomyces glabratus; test: Antimicrobial activity against 5-fluorocytosine resistant Candida glabrata 66032 assessed as lowest concentration inhibiting growth >=80% by broth microdilution method; in short: as §1
[5] = system: Nakaseomyces glabratus; test: Antimicrobial activity against 5-fluorocytosine resistant Candida glabrata 66032-FC5 harboring Fcy1 A15D mutant assessed as lowest concentration inhibiting growth >=80% by broth microdilution method; in short: as §1
[6] = system: Nakaseomyces glabratus; test: Antimicrobial activity against 5-fluorocytosine resistant Candida glabrata 66032-FC6 harboring Fcy1 G11D mutant assessed as lowest concentration inhibiting growth >=80% by broth microdilution method; in short: as §1
[7] = system: Nakaseomyces glabratus; test: Antimicrobial activity against 5-fluorocytosine resistant Candida glabrata 66032-FC1 harboring Fur1 183K mutant assessed as lowest concentration inhibiting growth >=80% by broth microdilution method; in short: as §1
[8] = system: Nakaseomyces glabratus; test: Antimicrobial activity against 5-fluorocytosine resistant and ura3 harboring Candida glabrata 66032u-FC6 harboring Fcy1 T92deltastop mutant assessed as lowest concentration inhibiting growth >=80% by broth microdilution method; in short: as §1
[9] = system: Nakaseomyces glabratus; test: Antimicrobial activity against 5-fluorocytosine resistant and ura3 harboring Candida glabrata 66032u-FC1 harboring Fcy2L W291stop mutant assessed as lowest concentration inhibiting growth >=80% by broth microdilution method; in short: as §1
[10] = system: Nakaseomyces glabratus; test: Antimicrobial activity against 5-fluorocytosine resistant and ura3 harboring Candida glabrata 66032u-FC5 harboring Fcy2L E342stop mutant assessed as lowest concentration inhibiting growth >=80% by broth microdilution method; in short: as §1
[11] = system: Nakaseomyces glabratus; test: Antimicrobial activity against 5-fluorocytosine resistant and ura3 harboring Candida glabrata 66032u-FC10 harboring Fcy2L Q396stop mutant assessed as lowest concentration inhibiting growth >=80% by broth microdilution method; in short: as §1
[12] = system: Nakaseomyces glabratus; test: Antimicrobial activity against 5-fluorocytosine resistant and ura3 harboring Candida glabrata 66032u-FC3 harboring Fcy1 H59D mutant assessed as lowest concentration inhibiting growth >=80% by broth microdilution method; in short: as §1
[13] = system: Nakaseomyces glabratus; test: Antimicrobial activity against 5-fluorocytosine resistant and ura3 harboring Candida glabrata 66032u assessed as lowest concentration inhibiting growth >=80% by broth microdilution method; in short: as §1
[14] = system: Nakaseomyces glabratus; test: Antimicrobial activity against 5-fluorocytosine resistant and ura3 harboring Candida glabrata BG14 assessed as lowest concentration inhibiting growth >=80% by broth microdilution method; in short: as §1
[15] = system: Nakaseomyces glabratus; test: Antimicrobial activity against 5-fluorocytosine resistant and ura3 harboring Candida glabrata BG14-FC4 harboring Fcy1 E17stop mutant assessed as lowest concentration inhibiting growth >=80% by broth microdilution method; in short: as §1
[16] = system: Nakaseomyces glabratus; test: Antimicrobial activity against 5-fluorocytosine resistant and ura3 harboring Candida glabrata BG14-FC8 harboring Fcy2L E238-V277dup mutant assessed as lowest concentration inhibiting growth >=80% by broth microdilution method; in short: as §1
[17] = system: Nakaseomyces glabratus; test: Antimicrobial activity against 5-fluorocytosine resistant Candida glabrata isolate 20251.021 harboring Fcy1 T84L mutant assessed as lowest concentration inhibiting growth >=80% by broth microdilution method; in short: as §1
[18] = system: Nakaseomyces glabratus; test: Antimicrobial activity against 5-fluorocytosine resistant Candida glabrata isolate 20408.055 harboring Fur1 G210D mutant assessed as lowest concentration inhibiting growth >=80% by broth microdilution method; in short: as §1
[19] = system: Nakaseomyces glabratus; test: Antimicrobial activity against 5-fluorocytosine resistant Candida glabrata isolate TE34-78 harboring Fcr1 L136R mutant assessed as lowest concentration inhibiting growth >=80% by broth microdilution method; in short: as §1
[20] = system: Nakaseomyces glabratus; test: Antimicrobial activity against 5-fluorocytosine resistant Candida glabrata isolate TE34-75 harboring FcY2J 1384F mutant assessed as lowest concentration inhibiting growth >=80% by broth microdilution method; in short: as §1

Structure (SMILES): Nc1nc(=O)[nH]cc1F [FLUCYTOSINE]
- MIC [1]: ≥ 32 µg/mL
- MIC [2]: ≥ 32 µg/mL
- MIC [3]: ≥ 32 µg/mL
- MIC [4]: 0.03 µg/mL (≈ 0.232 µM)
- MIC [5]: ≥ 32 µg/mL
- MIC [6]: ≥ 32 µg/mL
- MIC [7]: ≥ 32 µg/mL
- MIC [8]: ≥ 32 µg/mL
- MIC [9]: 1 µg/mL (≈ 7.75 µM)
- MIC [10]: 1 µg/mL (≈ 7.75 µM)
- MIC [11]: 1 µg/mL (≈ 7.75 µM)
- MIC [12]: ≥ 32 µg/mL
- MIC [13]: 0.008 µg/mL (≈ 0.062 µM)
- MIC [14]: 0.03 µg/mL (≈ 0.232 µM)
- MIC [15]: ≥ 32 µg/mL
- MIC [16]: 1 µg/mL (≈ 7.75 µM)
- MIC [17]: ≥ 32 µg/mL
- MIC [18]: ≥ 32 µg/mL
- MIC [19]: ≥ 32 µg/mL
- MIC [20]: 0.25 µg/mL (≈ 1.94 µM)

From ChEMBL document CHEMBL1687799, “Mutational analysis of flucytosine resistance in Candida glabrata” (2010)
